Data on 14 compounds can be found in PubChem BioAssay.

Assay [1] in a line: reducers of endogenous Her2 protein level, primary screen, SKBR3 breast tumor cells, AlphaScreen, ATP viability (AID 461;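 active means Her2 level under about 52% in both replicate screens, with viability over 70% of control, limit read from the data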;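 on Her2 level: lower value means less Her2 protein in the cells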;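 on viability: percent of carrier control wells set as 100% viability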). Particulars: 18-24 h, measured here: SKBR3 viability, ATP luminescence, at 10 µM. A general note: Bead proximity is the source of the signal in Alpha formats.
Assay [2] concerns the target Receptor tyrosine-protein kinase erbB-2 (Homo sapiens) (UniProt P04626). The description is as above. The conditions noted are these: 18-24 h, at 10 µM, stronger effect = lower value.
Assay [3] can be described thus: SK-BR-3 cell growth inhibitors, pilot screen, 24 h, human (AID 572;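 active means viability at or below 10% of carrier control in both of two separate runs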;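 further: compound exposure lasted between 18 and 24 h rather than exactly 24 h; 100% = carrier-treated control wells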). Particulars: SK-BR-3 viability, CellTiter-Glo luminescence, at 10 µM, stronger effect = lower value. (In general: In ATP-based viability assays light output follows the ATP content of the culture.)
Assay [4] can be described thus: HUVEC growth inhibition – cell-based, human, primary screen (AID 575).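 Further: 100% = median of untreated cell wells with 0.1% DMSO on each plate.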 Particulars: HUVEC proliferation, CellTiter-Glo luminescence, 72 h; at 10 µM; stronger effect = lower value. In outline:
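material = primary HUVEC, no more than 12 passages | input = 1250 cells per well | controls = vehicle and MePR control wells | measured by = CTG luminescence | times = 72 h compound incubation | format = collagen-coated 384-well format | read-out = % viability vs DMSO wells | doses = single 10 µM dose, 0.1% DMSO, from 5x medium stock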

The nature of assay [5]: growth inhibitors of H69AR lung tumor, primary screen, human, duplicate replicates (AID 580;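 active means viability at or under a set limit in both replicates, limit being median viability minus 3 SD, cut at about 48% in these data, passing the limit was not always enough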;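 further: 100% = mean luminescence of untreated wells and 0% = no signal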). Particulars: H69AR lung tumor cells viability, ATP luminescence, 72 h; at 10 µM; stronger effect = lower value.
Assay [6] is described as follows: reversal of MRP1-mediated doxorubicin resistance, pilot screen, H69AR cells, doxorubicin co-treatment (AID 601;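 active means viability loss from added drug above about 55%, and viability with drug at most 40%, in both replicates, limit read from the data, passing the limit was not always enough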). Particulars: CellTiter-Glo, 72 h, at 10 µM; for differential viability (reversal): stronger effect = higher value.
A short description of assay [7]: 384-well plate pilot, post-Golgi transport modulator project, inhibition of yeast transport mutant growth (AID 636; in the data active means inhibition above about 31%). Particulars: absorbance 615 nm, about 18 h, stronger effect = higher value.
Assay [8] can be described thus: growth suppression of yeast trafficking mutant, preliminary HTS, modulators of trafficking downstream of Golgi apparatus project, 1536-format plate, OD 615 nm (AID 637; in the data active means inhibition above about 30%). The conditions noted are these: yeast transport mutant growth, absorbance 615 nm, 18 h; stronger effect = higher value.
Where [9] appears, read: H69AR cells + 2 uM doxorubicin, measured here: viability with 2 uM doxorubicin, stronger effect = lower value.
Where [10] appears, read: H69AR cells, compound alone cytotoxicity.

Active and inactive are the calls of the source.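 How the source made its calls, unless noted: active means viability at or below 30% in both replicate assays; inconclusive means viability at or below 30% in just one of the two assays; inactive means the rest.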

Sequence of Receptor tyrosine-protein kinase erbB-2 (Homo sapiens) (P04626 whole entry, looked up): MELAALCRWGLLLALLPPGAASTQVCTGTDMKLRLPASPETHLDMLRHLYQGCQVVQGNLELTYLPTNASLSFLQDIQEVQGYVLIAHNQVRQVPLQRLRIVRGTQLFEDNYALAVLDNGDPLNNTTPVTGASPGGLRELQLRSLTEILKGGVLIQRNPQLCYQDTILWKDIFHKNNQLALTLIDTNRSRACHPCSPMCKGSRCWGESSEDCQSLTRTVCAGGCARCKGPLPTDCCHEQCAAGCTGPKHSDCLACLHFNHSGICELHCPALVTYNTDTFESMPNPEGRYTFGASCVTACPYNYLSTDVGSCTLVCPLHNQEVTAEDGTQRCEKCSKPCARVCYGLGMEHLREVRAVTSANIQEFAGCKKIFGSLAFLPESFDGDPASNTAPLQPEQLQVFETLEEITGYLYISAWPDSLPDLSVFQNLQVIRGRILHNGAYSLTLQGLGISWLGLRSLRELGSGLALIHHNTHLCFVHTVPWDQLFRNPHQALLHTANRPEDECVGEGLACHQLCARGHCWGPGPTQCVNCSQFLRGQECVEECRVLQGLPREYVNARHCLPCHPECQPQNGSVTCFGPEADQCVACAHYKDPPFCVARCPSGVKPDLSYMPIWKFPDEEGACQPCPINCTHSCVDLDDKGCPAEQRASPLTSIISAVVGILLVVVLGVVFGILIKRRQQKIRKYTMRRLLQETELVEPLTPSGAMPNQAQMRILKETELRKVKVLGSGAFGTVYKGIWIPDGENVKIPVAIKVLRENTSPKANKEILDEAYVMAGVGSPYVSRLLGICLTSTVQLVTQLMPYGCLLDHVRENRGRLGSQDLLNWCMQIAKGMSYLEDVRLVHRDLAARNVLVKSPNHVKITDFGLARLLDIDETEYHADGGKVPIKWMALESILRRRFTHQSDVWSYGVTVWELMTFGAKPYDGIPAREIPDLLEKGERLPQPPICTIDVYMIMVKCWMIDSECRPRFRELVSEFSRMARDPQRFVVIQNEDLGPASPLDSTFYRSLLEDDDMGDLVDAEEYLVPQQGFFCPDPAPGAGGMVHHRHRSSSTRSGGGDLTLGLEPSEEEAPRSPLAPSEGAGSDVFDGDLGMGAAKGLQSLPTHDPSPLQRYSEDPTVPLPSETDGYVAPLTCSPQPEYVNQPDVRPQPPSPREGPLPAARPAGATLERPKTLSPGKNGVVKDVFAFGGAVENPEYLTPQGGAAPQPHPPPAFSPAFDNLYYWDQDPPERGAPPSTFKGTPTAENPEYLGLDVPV

For the compound `Cc1ccc(-n2nnnc2SCC(=O)c2cc(C)n(CC3CCCO3)c2C)cc1` (stereo not given), the viability (commonly a read-out of living cells in per cent, often relative to untreated cells) was 83.5% in assay [1]; 83.5% (inactive) in assay [3]; 70.8% (inactive) in assay [4]; 86% (inactive) in assay [5]; 95.7% in assay [6] (setting [9]); 86% in assay [6] (setting [10]). Moreover, the Her2 level in assay [2] was 106% (inactive). The differential viability (reversal) in assay [6] (H69AR cells + 2 uM doxorubicin) was -9.62% (inactive). The figures for the inhibition in assay [7] and in assay [8] were -5.07% (inactive) and 0.48% (inactive), respectively.
As to `CCCC(=O)N=C1SC2CS(=O)(=O)CC2N1c1ccc(CC)cc1` (stereo not given), the viability was 97.5% in assay [1]; 97.5% (inactive) in assay [3]; 83.2% (inactive) in assay [4]; 93.2% (inactive) in assay [5]; 85.4% in assay [6] (setting [9]); 93.2% in assay [6] (setting [10]). In addition, the Her2 level in assay [2] was 80% (inactive). Besides, the differential viability (reversal) in assay [6] (H69AR cells + 2 uM doxorubicin) is 7.88% (inactive). Moreover, the values for the inhibition in assay [7] and in assay [8] were -5.33% (inactive) and 3.61% (inactive), respectively.
On to `CN(C)c1ccc(CNC2CC(C)(C)NC(C)(C)C2)cc1`, for which the viability in assay [1] is 91%; in assay [3], 91% (inactive); in assay [4], 94.2% (inactive); in assay [5], 98.9% (inactive); in assay [6] (setting [9]), 91.3%; in assay [6] (setting [10]), 98.9%. For the same compound, the Her2 level in assay [2] was 112% (inactive). In assay [6] (H69AR cells + 2 uM doxorubicin), the differential viability (reversal) is 7.67% (inactive). For the same compound, the inhibition (in general, the drop in the measured response relative to a control, in per cent) was -7.5% (inactive) in assay [7] and -6.07% (inactive) in assay [8].
In the case of `Cc1cc(NC(=O)c2cc3ccccc3o2)cc(C)c1OCC(=O)N1CCOCC1`, the viability in assay [1] was 92.5%; in assay [3], 92.5% (inactive); in assay [4] it was 90.6% (inactive); in assay [5], 90.3% (inactive); in assay [6] (setting [9]), 89.5%; in assay [6] (setting [10]), 90.3%. In addition, in assay [2], the Her2 level is 102% (inactive). For the same compound, the differential viability (reversal) in assay [6] (H69AR cells + 2 uM doxorubicin) is 0.745% (inactive). Also, the inhibition in assay [7] is -6.89% (inactive); in assay [8], -1.8% (inactive).
On to `CC1CN(C(=O)c2cc3cc(Cl)cc(Cl)c3oc2=O)CC(C)O1` (stereo not given), for which the viability was 83.5% in assay [1]; 83.5% (inactive) in assay [3]; 96.8% (inactive) in assay [4]; 92.4% (inactive) in assay [5]; 87.7% in assay [6] (setting [9]); 92.4% in assay [6] (setting [10]). For the same compound, the Her2 level in assay [2] was 102% (inactive). Also, the differential viability (reversal) in assay [6] (H69AR cells + 2 uM doxorubicin) was 4.73% (inactive). Also, the inhibition is -3.47% (inactive) in assay [7] and 23.8% (inactive) in assay [8].
With `CC1(c2ccc(Cl)cc2)NC(=O)N(CC(=O)NC(=O)NCc2ccco2)C1=O` (stereo not given), the viability in assay [1] was 96%; in assay [3], 96% (inactive); in assay [4] it was 61.5% (inactive); in assay [5], 107% (inactive); in assay [6] (setting [9]), 81%; in assay [6] (setting [10]), 107%. Also, the Her2 level in assay [2] is 80.5% (inactive). Also, the differential viability (reversal) in assay [6] (H69AR cells + 2 uM doxorubicin) was 26.4% (inactive). The results for the inhibition in assay [7] and in assay [8] were -3.82% (inactive) and -0.33% (inactive), respectively.
For the compound `CCN1CCN(Cc2ccc(NC(=O)Nc3ccc(SC)cc3)cc2)CC1`, the viability in assay [1] is 97.5%; in assay [3] it was 97.5% (inactive); in assay [4], 62% (inactive); in assay [5], 98.4% (inactive); in assay [6] (setting [9]), 80.1%; in assay [6] (setting [10]), 98.4%. In addition, in assay [2], the Her2 level is 82.5% (inactive). In addition, in assay [6] (H69AR cells + 2 uM doxorubicin), the differential viability (reversal) is 18.2% (inactive). The inhibition in assay [7] is -4.93% (inactive); in assay [8] it was 1.94% (inactive).
For the compound `O=C(Cn1nnc(-c2ccc(S(=O)(=O)N3CCCC3)cc2)n1)NCC1CCCO1` (stereo not given), the viability is 86% in assay [1]; 86% (inactive) in assay [3]; 89% (inactive) in assay [4]; 101% (inactive) in assay [5]; 98.7% in assay [6] (setting [9]); 101% in assay [6] (setting [10]). In addition, the Her2 level in assay [2] was 99% (inactive). The differential viability (reversal) in assay [6] (H69AR cells + 2 uM doxorubicin) is 2.39% (inactive). Also, the figures for the inhibition in assay [7] and in assay [8] were -3.78% (inactive) and 2.95% (inactive), respectively.
For the compound `Cc1cc(C)n2cc(CSc3nnnn3C)nc2n1`, the viability in assay [1] was 84.5%; in assay [3], 84.5% (inactive); in assay [4], 87.8% (inactive); in assay [5], 85.7% (inactive); in assay [6] (setting [9]) it was 86%; in assay [6] (setting [10]) it was 85.7%. Further, the Her2 level in assay [2] was 92% (inactive). Further, the differential viability (reversal) in assay [6] (H69AR cells + 2 uM doxorubicin) was -0.355% (inactive). The inhibition in assay [7] was 0.51% (inactive); in assay [8] it was 6.17% (inactive).
`CCOC(=O)c1cccc(NC(=O)CSc2nnc(-c3cccnc3)n2CC)c1`: the viability is 88.5% in assay [1]; 88.5% (inactive) in assay [3]; 101% (inactive) in assay [4]; 109% (inactive) in assay [5]; 95.2% in assay [6] (setting [9]); 109% in assay [6] (setting [10]). For the same compound, the Her2 level in assay [2] was 95% (inactive). Also, the differential viability (reversal) in assay [6] (H69AR cells + 2 uM doxorubicin) was 13.3% (inactive). Also, the inhibition in assay [7] is -4.67% (inactive); in assay [8], 0% (inactive).
As for `Fc1ccc(NCc2nnc(SCc3nnc(-c4ccccc4)o3)n2CC2CCCO2)cc1` (stereo not given), the viability in assay [1] was 96.5%; in assay [3], 96.5% (inactive); in assay [4], 97.8% (inactive); in assay [5] it was 78.9% (inactive); in assay [6] (setting [9]), 97.3%; in assay [6] (setting [10]) it was 78.9%. The Her2 level in assay [2] was 109% (inactive). For the same compound, the differential viability (reversal) in assay [6] (H69AR cells + 2 uM doxorubicin) is -18.4% (inactive). Also, the values for the inhibition in assay [7] and in assay [8] were -0.54% (inactive) and 15.4% (inactive), respectively.
On to `CCOC(=O)CSc1ncnc2c1cnn2-c1ccc(C)cc1`, for which the viability in assay [1] is 103%; in assay [3] it was 103% (inactive); in assay [4] it was 75% (inactive); in assay [5] it was 90.6% (inactive); in assay [6] (setting [9]), 91.4%; in assay [6] (setting [10]), 90.6%. Also, the Her2 level in assay [2] was 88.5% (inactive). In addition, the differential viability (reversal) in assay [6] (H69AR cells + 2 uM doxorubicin) was -0.755% (inactive). Further, the values for the inhibition in assay [7] and in assay [8] were -6.4% (inactive) and 0.33% (inactive), respectively.
Consider `Cc1noc(C)c1S(=O)(=O)N1CCC(C(=O)Nc2ccccn2)CC1`, for which the viability in assay [1] is 98%; in assay [3], 98% (inactive); in assay [4], 105% (inactive); in assay [5], 89.5% (inactive); in assay [6] (setting [9]) it was 83.3%; in assay [6] (setting [10]), 89.5%. In assay [2], the Her2 level was 81% (inactive). The differential viability (reversal) in assay [6] (H69AR cells + 2 uM doxorubicin) was 6.2% (inactive). Also, the inhibition in assay [7] is -2.11% (inactive); in assay [8], 0.48% (inactive).
Take `CCOC(=O)N1CCN(c2ncnc3c2[nH]c2ccc(OC)cc23)CC1`: the viability in assay [1] was 97.5%; in assay [3], 97.5% (inactive); in assay [4], 72.4% (inactive); in assay [5], 81.3% (inactive); in assay [6] (setting [9]), 77.9%; in assay [6] (setting [10]), 81.3%. In assay [2], the Her2 level is 79% (inactive). Also, the differential viability (reversal) in assay [6] (H69AR cells + 2 uM doxorubicin) was 3.37% (inactive). The values for the inhibition in assay [7] and in assay [8] were -3.6% (inactive) and -5.65% (inactive), respectively.
